Consider 20 compounds from ChEMBL document CHEMBL3870334, “Synthesis, anticancer, and docking studies of salicyl-hydrazone analogues: A novel series of small potent tropomyosin receptor kinase A inhibitors” (Bioorg Med Chem, 2017).

A short description of assay [1]: Cytotoxicity against human SKOV3 cells assessed as reduction in cell proliferation measured after 48 hrs by SRB assay. Format: functional, cell-based. To be noted: SK-OV-3, 48 h. In outline:
(§1)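 SRB assay of net cell proliferation after continuous 48 h exposure to test compound. Inhibition is expressed as a percentage of non-treated controls. Samples were run in triplicate, and the mean IC50 (concentration giving 50% inhibition of proliferation) was calculated. Doxorubicin served as positive control.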

The nature of assay [2]: Cytotoxicity against human MIAPaCa2 cells assessed as reduction in cell proliferation measured after 48 hrs by SRB assay. It is filed as functional, cell-based. To be noted: MIA PaCa-2, 48 h. In outline:
as §1

Assay [3] can be described thus: Cytotoxicity against human A549 cells assessed as reduction in cell proliferation measured after 48 hrs by SRB assay. It is filed as functional, cell-based. Particulars: A549, 48 h. In outline: as §1
Assay [4] is described as follows: Cytotoxicity against human HCT15 cells assessed as reduction in cell proliferation measured after 48 hrs by SRB assay. Format: functional, cell-based. Particulars: HCT-15, 48 h. In outline:
as §1

The nature of assay [5]: Cytotoxicity against human SK-MEL-2 cells assessed as reduction in cell proliferation measured after 48 hrs by SRB assay. It is filed as functional, cell-based. Particulars: SK-MEL-2, 48 h. In outline:
as §1

The target in assay [6] is T1, High affinity nerve growth factor receptor (Homo sapiens, UniProt P04629). In words: Inhibition of TrkA (unknown origin). In outline:
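Purified TrkA, biotinylated substrate peptide and inhibitor were preincubated 15 min at 25°C, then 100 µM ATP was added. After 30 min, Eu-cryptate anti-phosphotyrosine antibody (1 µM) and streptavidin-XL665 (125 nM) were added for 1 h. HTRF read at 320 nm excitation, 620/665 nm emission ratio. IC50 from % inhibition across 12 serial dilutions (0.03~10000 nM).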
Target sequence in this assay (P04629 whole entry): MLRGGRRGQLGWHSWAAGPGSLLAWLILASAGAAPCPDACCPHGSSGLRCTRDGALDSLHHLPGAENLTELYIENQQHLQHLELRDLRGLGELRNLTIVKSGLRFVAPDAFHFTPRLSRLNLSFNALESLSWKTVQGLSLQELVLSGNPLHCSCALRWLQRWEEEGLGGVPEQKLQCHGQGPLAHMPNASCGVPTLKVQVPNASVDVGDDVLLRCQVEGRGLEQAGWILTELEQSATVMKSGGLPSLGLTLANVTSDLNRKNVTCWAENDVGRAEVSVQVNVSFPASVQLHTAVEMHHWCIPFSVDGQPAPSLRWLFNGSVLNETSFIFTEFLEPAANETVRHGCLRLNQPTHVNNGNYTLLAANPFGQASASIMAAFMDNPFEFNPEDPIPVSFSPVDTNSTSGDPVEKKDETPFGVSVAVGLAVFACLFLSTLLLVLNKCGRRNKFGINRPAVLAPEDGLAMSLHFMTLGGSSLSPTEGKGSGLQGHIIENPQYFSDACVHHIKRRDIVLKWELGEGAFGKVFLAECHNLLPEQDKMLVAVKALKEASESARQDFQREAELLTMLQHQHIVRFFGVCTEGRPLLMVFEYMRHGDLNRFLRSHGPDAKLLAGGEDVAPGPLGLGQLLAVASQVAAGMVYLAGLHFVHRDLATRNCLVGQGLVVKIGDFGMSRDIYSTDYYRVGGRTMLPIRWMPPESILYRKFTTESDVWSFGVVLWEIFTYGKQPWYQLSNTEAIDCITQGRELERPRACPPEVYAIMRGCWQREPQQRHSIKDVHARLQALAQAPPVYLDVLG

Assay [7] has as its target T1, High affinity nerve growth factor receptor. In words: Inhibition of human N- terminal GST-tagged TrkA cytoplasmic domain (436 to 790 residues) expressed in baculovirus infected sf21 cells at 1 uM using biotinylated peptide substrate incubated for 15 mins followed by addition of ATP measured after 30 mins by TR-FRET assay relative to control.
Target sequence in this assay (P04629 33-796 limits assumed): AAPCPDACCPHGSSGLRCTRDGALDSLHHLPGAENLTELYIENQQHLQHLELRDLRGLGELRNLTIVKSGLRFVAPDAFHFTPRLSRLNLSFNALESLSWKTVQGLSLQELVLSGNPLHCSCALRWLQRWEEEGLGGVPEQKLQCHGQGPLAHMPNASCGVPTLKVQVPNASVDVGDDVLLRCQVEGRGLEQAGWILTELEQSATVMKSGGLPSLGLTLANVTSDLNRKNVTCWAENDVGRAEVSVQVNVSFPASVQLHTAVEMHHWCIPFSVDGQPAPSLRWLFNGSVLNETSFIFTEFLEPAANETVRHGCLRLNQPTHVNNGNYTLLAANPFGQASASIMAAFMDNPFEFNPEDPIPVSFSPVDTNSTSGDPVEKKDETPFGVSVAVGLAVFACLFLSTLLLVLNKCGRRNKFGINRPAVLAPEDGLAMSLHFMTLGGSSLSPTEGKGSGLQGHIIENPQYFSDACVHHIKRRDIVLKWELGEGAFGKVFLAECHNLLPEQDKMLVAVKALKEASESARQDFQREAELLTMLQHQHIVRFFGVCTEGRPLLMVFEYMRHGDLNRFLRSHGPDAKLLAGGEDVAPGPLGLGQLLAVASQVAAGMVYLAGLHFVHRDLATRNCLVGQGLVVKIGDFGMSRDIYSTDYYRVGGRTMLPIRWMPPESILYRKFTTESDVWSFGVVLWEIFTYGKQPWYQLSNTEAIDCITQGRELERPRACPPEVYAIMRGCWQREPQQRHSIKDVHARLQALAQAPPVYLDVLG
For assay [8] the target is unchanged. In words: Inhibition of human N- terminal GST-tagged TrkA cytoplasmic domain (436 to 790 residues) expressed in baculovirus infected sf21 cells using biotinylated peptide substrate incubated for 15 mins followed by addition of ATP measured after 30 mins by TR-FRET assay.
Target sequence in this assay (P04629 whole entry): as the sequence (P04629 whole entry) above
Assay [9] shares this target. In words: Inhibition of TrkA (unknown origin) by ELISA.
Target sequence in this assay (P04629 whole entry): as above
For assay [10] the target is unchanged. The assay is described as follows: Inhibition of human TrkA expressed in human U2OS cells assessed as inhibition of NGF-induced response measured after 1 hr by beta-galactosidase assay. It is filed as cell-based.
Target sequence in this assay (P04629 whole entry): as above

Where only a bound is given, the exact number is not on record here.

On to `COc1cccc2c1C(=O)c1c(O)c3c(c(O)c1C2=O)C[C@@](O)(C(=O)CO)C[C@@H]3O[C@H]1C[C@H](N)[C@H](O)[C@H](C)O1` [DOXORUBICIN], for which the IC50 in assay [1] came to 0.074 µM; in assay [2] it was 0.049 µM; in assay [3], 0.021 µM; in assay [4], 0.872 µM; in assay [5] it was 0.001 µM.
For the compound `Nc1ccc(Cc2cccc(NC(=O)N3CCN(c4ccccc4)C3=O)c2)cn1`, in assay [6], 0.02 µM corresponded to half-maximal inhibition (IC50).
On to `O=C(N/N=C/c1ccc(O)cc1)c1ccccc1O`, for which the IC50 in assay [1] was 9.1 µM; in assay [2], 1.18 µM; in assay [3], 2.86 µM; in assay [4] it was 8.6 µM; in [5], 5.46 µM. Besides, in assay [7], the inhibition is 20.6%.
With `COc1ccc(/C=N/NC(=O)c2ccccc2O)cc1`, the IC50 in [1] worked out at 14.4 µM; in assay [2] it was 8.64 µM; in assay [3], 12.9 µM; in [4] it was 28.1 µM; in assay [5], 15.2 µM.
With `O=C(N/N=C/c1ccc(O)c(O)c1)c1ccccc1O`, the IC50 was 9.14 µM in assay [1]; 4.74 µM in assay [2]; 3.15 µM in assay [3]; 10 µM in [4]; 2.54 µM in [8]; 8.86 µM in assay [5]. The compound also yielded an inhibition in assay [7] of 92.9%.
As to `O=C(N/N=C/c1ccc(O)cc1O)c1ccccc1O`, the IC50 in assay [1] came to 0.87 µM; in assay [2] it was 0.48 µM; in [3] it was 2.46 µM; in assay [4], 0.89 µM; in [8] it was 0.232 µM; in assay [5], 1.43 µM. The same compound returned an inhibition in assay [7] of 92.4%.
`Cc1ccc(/C=N/NC(=O)c2ccccc2O)cc1`: the IC50 was determined as 9.81 µM in assay [1]; 4.45 µM in assay [2]; 6.74 µM in assay [3]; 26.9 µM in [4]; 13.1 µM in [5]. In [7], this compound displayed an inhibition of 3.7%.
Consider `O=C(N/N=C/c1ccc([N+](=O)[O-])cc1)c1ccccc1O`, for which the IC50 in [1] was 8.8 µM; in assay [2] it was 6.73 µM; in assay [3], 8.72 µM; in [4], 22.7 µM; in assay [5] it was 9.34 µM.
`CN(C)c1ccc(/C=N/NC(=O)c2ccccc2O)cc1`: the IC50 is 18.5 µM in assay [1]; 20.7 µM in [2]; 21.5 µM in [3]; 38.4 µM in assay [4]; 19.3 µM in assay [5].
In the case of `COc1ccc(/C=N/NC(=O)c2ccccc2O)c(OC)c1`, the IC50 in assay [1] is 14.5 µM; in [2] it was 11.3 µM; in assay [3], 31.3 µM; in [4] it was 25.7 µM; in assay [5], 19.6 µM. The compound further showed an inhibition in assay [7] of 7.61%.
For the compound `CC1(C)C[C@H](c2cc(F)ccc2F)N(c2ccn3ncc(NC(=O)c4cnccn4)c3n2)C1`, the 50% inhibitory concentration (IC50) in assay [9] came to 0.002 µM.
In the case of `CCc1ncc(C(=O)C2CC([C@@H](C)CO)c3ncncc32)cc1NC(=O)Cc1ccc(C(F)(F)F)cc1` (some centres not stated), the concentration for half-maximal inhibition (IC50) in assay [10] amounted to 0.013 µM.
On to `Cn1cc(/C=C2\C(=O)Nc3cccnc32)c2ccccc21`, for which, in [7], the inhibition is more than 99%.
In the case of `O=C(N/N=C/c1ccccc1[N+](=O)[O-])c1ccccc1O`, the IC50 in [1] stood at 19.6 µM; in assay [2], 14 µM; in assay [3], 23.2 µM; in [4], 34.6 µM; in assay [5] it was 19.4 µM.
In [6], `COc1ccccc1/C=C/C(=O)Nc1nc(N)n(-c2ccccc2)n1` returned an IC50 of 0.027 µM.
Consider `Oc1ccc(Nc2nc(-c3ccccc3O)nc3ccccc23)cc1`, for which the IC50 in assay [6] worked out at 0.303 µM.
On to `O=C(N/N=C/c1ccccc1)c1ccccc1O`, for which the IC50 worked out at 5.94 µM in [1]; 2.46 µM in assay [2]; 2.78 µM in assay [3]; 21.3 µM in assay [4]; 9.77 µM in assay [5].
For the compound `COc1ncc(C(=O)C2CC(C(C)C)c3ncncc32)cc1NC(=O)Nc1cc(Cl)cc(Cl)c1` (configuration not stated), the IC50 in assay [10] is 0.048 µM.
With `O=C(N/N=C/c1ccc(Cl)cc1)c1ccccc1O`, the IC50 came to 9.83 µM in [1]; 7.19 µM in assay [2]; 22.2 µM in [3]; 20.9 µM in assay [4]; 14.3 µM in [5]. The compound further displayed an inhibition in assay [7] of 6.92%.
Take `O=C(N/N=C/c1ccc(O)c(O)c1O)c1ccccc1O`: the IC50 was determined as 1.96 µM in assay [1]; 2.21 µM in assay [2]; 7.16 µM in [3]; 3.71 µM in assay [4]; 0.38 µM in [8]; 1.84 µM in [5]. This compound also gave an inhibition in [7] of 90.9%.
